Measurements from ChEMBL document CHEMBL3877254, “Tetracyclic indolines as a novel class of β-lactam-selective resistance-modifying agent for MRSA” (Eur J Med Chem, 2017).
Values after ≈ are worked out from the molar mass of the structure shown.

Columns and labels:
Staphylococcus aureus [1] = experiment: (§1) Potentiation of cefazolin-induced antibacterial activity against methicillin-resistant Staphylococcus aureus ATCC BAA-44 assessed as compound concentration required in combination with cefazolin to return MRSA sensitive concentration below 8 ug/ml after overnight incubation; assay type: functional
Procedure, shortened: (§2)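 Antibiotic held at fixed final level in MHB (amoxicillin/clavulanic acid 4/2 μg/mL; cefazolin 8 μg/mL); test compound (10 mg/mL DMSO stock) 2-fold serially diluted from 64 μg/mL top; final inoculum OD600 0.001; overnight at 37 °C with shaking; MRC = lowest compound concentration with no visible growth.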

[2] = Cytotoxicity against human HeLa cells after 24 hrs by CellTiter-Glo luminescent cell viability assay; assay type: toxicity, cell-based
Procedure, shortened: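 HeLa cells seeded at 20 000 cells/well in DMEM with 10% FCS and 1% penicillin/streptomycin, grown 16 h at 37 °C in 5% CO2. Medium then replaced and compounds added in DMSO (1 μL per 100 μL), final 0.5–32 μg/mL, triplicate. After 24 h at 37 °C, plates equilibrated to room temperature and CellTiter-Glo luminescence read.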

Staphylococcus aureus [3] = experiment: as §1, with “amoxicillin/clavulanic acid-induced” for “cefazolin-induced”, “NRS100” for “ATCC BAA-44”, “amoxicillin/clavulanic acid” for “cefazolin”, “4” for “8”; assay type: functional; procedure, shortened: as §2
Staphylococcus aureus [4] = experiment: Antibacterial activity against methicillin-resistant Staphylococcus aureus NRS100 after 18 hrs by broth microdilution method
Staphylococcus aureus [5] = experiment: Potentiation of methicillin-induced antibacterial activity against methicillin-resistant Staphylococcus aureus ATCC BAA-44 assessed as fold reduction in methicillin MIC at 20 uM after 18 hrs by broth microdilution method; assay type: functional
Staphylococcus aureus [6] = experiment: Potentiation of oxacillin-induced antibacterial activity against methicillin-resistant Staphylococcus aureus ATCC BAA-44 assessed as fold reduction in oxacillin MIC at 20 uM after 18 hrs by broth microdilution method; assay type: functional
Staphylococcus aureus [7] = experiment: Potentiation of ciprofloxacin-induced antibacterial activity against methicillin-resistant Staphylococcus aureus ATCC BAA-44 assessed as fold reduction in ciprofloxacin MIC at 20 uM after 18 hrs by broth microdilution method; assay type: functional
Staphylococcus aureus [8] = experiment: Potentiation of clindamycin-induced antibacterial activity against methicillin-resistant Staphylococcus aureus ATCC BAA-44 assessed as fold reduction in ciprofloxacin MIC at 20 uM after 18 hrs by broth microdilution method; assay type: functional
Staphylococcus aureus [9] = experiment: Potentiation of cefazolin-induced antibacterial activity against methicillin-resistant Staphylococcus aureus ATCC BAA-44 assessed as fold reduction in cefazolin MIC at 20 uM after 18 hrs by broth microdilution method; assay type: functional
Staphylococcus aureus [10] = experiment: Potentiation of tetracycline-induced antibacterial activity against methicillin-resistant Staphylococcus aureus ATCC BAA-44 assessed as fold reduction in tetracycline MIC at 20 uM after 18 hrs by broth microdilution method; assay type: functional
Staphylococcus aureus [11] = experiment: Potentiation of streptomycin-induced antibacterial activity against methicillin-resistant Staphylococcus aureus ATCC BAA-44 assessed as fold reduction in streptomycin MIC at 20 uM after 18 hrs by broth microdilution method; assay type: functional
Staphylococcus aureus [12] = experiment: Potentiation of daptomycin-induced antibacterial activity against methicillin-resistant Staphylococcus aureus ATCC BAA-44 assessed as fold reduction in daptomycin MIC at 20 uM after 18 hrs by broth microdilution method; assay type: functional
Staphylococcus aureus [13] = experiment: Potentiation of amoxicillin/clavulanic acid-induced antibacterial activity against methicillin-resistant Staphylococcus aureus ATCC BAA-44 assessed as fold reduction in amoxicillin/clavulanic acid MIC at 20 uM after 18 hrs by broth microdilution method; assay type: functional
Staphylococcus aureus [14] = experiment: Potentiation of meropenem-induced antibacterial activity against methicillin-resistant Staphylococcus aureus ATCC BAA-44 assessed as fold reduction in meropenem MIC at 20 uM after 18 hrs by broth microdilution method; assay type: functional
Staphylococcus aureus [15] = experiment: Potentiation of gentamycin-induced antibacterial activity against methicillin-resistant Staphylococcus aureus ATCC BAA-44 assessed as fold reduction in gentamycin MIC at 20 uM after 18 hrs by broth microdilution method; assay type: functional
Staphylococcus aureus [16] = experiment: Potentiation of erythromycin-induced antibacterial activity against methicillin-resistant Staphylococcus aureus ATCC BAA-44 assessed as fold reduction in erythromycin MIC at 20 uM after 18 hrs by broth microdilution method; assay type: functional
Staphylococcus aureus [17] = experiment: as §1, with “amoxicillin/clavulanic acid-induced” for “cefazolin-induced”, “NRS-46070” for “ATCC BAA-44”, “amoxicillin/clavulanic acid” for “cefazolin”, “4” for “8”; assay type: functional; procedure, shortened: as §2
Staphylococcus aureus [18] = experiment: as §1, with “amoxicillin/clavulanic acid-induced” for “cefazolin-induced”, “NRS-45898” for “ATCC BAA-44”, “amoxicillin/clavulanic acid” for “cefazolin”, “4” for “8”; assay type: functional; procedure, shortened: as §2
Staphylococcus aureus [19] = experiment: Antibacterial activity against methicillin-resistant Staphylococcus aureus NRS-46231 after 18 hrs by broth microdilution method
Staphylococcus aureus [20] = experiment: as §1, with “amoxicillin/clavulanic acid-induced” for “cefazolin-induced”, “NRS-46231” for “ATCC BAA-44”, “amoxicillin/clavulanic acid” for “cefazolin”, “4” for “8”; assay type: functional; procedure, shortened: as §2
Staphylococcus aureus [21] = experiment: Potentiation of amoxicillin/clavulanic acid-induced antibacterial activity against methicillin-resistant Staphylococcus aureus ATCC BAA-44 assessed as fractional inhibitory concentration by checkerboard assay; assay type: functional
Procedure, shortened: (§3)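 Checkerboard in MRSA; FICI = FICA + FICB, each FIC being the combination concentration (MRC) divided by that agent's MIC alone; FICI <0.5 taken as synergy.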

Staphylococcus aureus [22] = experiment: Antibacterial activity against methicillin-resistant Staphylococcus aureus NRS-45898 after 18 hrs by broth microdilution method
Staphylococcus aureus [23] = experiment: Antibacterial activity against methicillin-resistant Staphylococcus aureus NRS-46070 after 18 hrs by broth microdilution method
Staphylococcus aureus [24] = experiment: Potentiation of cefazolin-induced antibacterial activity against methicillin-resistant Staphylococcus aureus ATCC BAA-44 assessed as fractional inhibitory concentration by checkerboard assay; assay type: functional; procedure, shortened: as §3

Compound | MRC (Staphylococcus aureus [1]) | GI50 at 24 h [2] | MRC (Staphylococcus aureus [3]) | MIC (Staphylococcus aureus [4]) | other results
C=C1CCCC[C@@]23N(C(=N)N)CC[C@@]12c1c(C)cc(C)cc1N3C | 16 µg/mL | 19 µg/mL (≈ 58.6 µM) | 32 µg/mL | > 64 µg/mL | –
C=C1CCCC[C@@]23N(C(=O)C(F)(F)F)CC[C@@]12c1c(C)cc(C)cc1N3C | >64 µg/mL | > 64 µg/mL | >64 µg/mL | > 64 µg/mL | –
C=C1CCCC[C@@]23N(C(=O)OC)CC[C@@]12c1c(C)cc(C)cc1N3C | 16 µg/mL | 20 µg/mL (≈ 58.7 µM) | 16 µg/mL | > 64 µg/mL | fold change (FC) (Staphylococcus aureus [5]): 16; fold change (FC) (Staphylococcus aureus [6]): 8; fold change (FC) (Staphylococcus aureus [7]): 2; fold change (FC) (Staphylococcus aureus [8]): 1; fold change (FC) (Staphylococcus aureus [9]): 16; fold change (FC) (Staphylococcus aureus [10]): 2; fold change (FC) (Staphylococcus aureus [11]): 1; fold change (FC) (Staphylococcus aureus [12]): 1; fold change (FC) (Staphylococcus aureus [13]): 8; fold change (FC) (Staphylococcus aureus [14]): 16; fold change (FC) (Staphylococcus aureus [15]): 1; fold change (FC) (Staphylococcus aureus [16]): 1
C=C1CCCC[C@@]23N(C(=O)OC(C)(C)C)CC[C@@]12c1c(C)cc(C)cc1N3C | 8 µg/mL | 47 µg/mL (≈ 123 µM) | 4 µg/mL | > 64 µg/mL | –
C#CCN1c2cc(C)cc(C)c2[C@@]23CCN(C(=O)OC)[C@@]12CCCCC3=C | 64 µg/mL | 17 µg/mL (≈ 46.6 µM) | 64 µg/mL | > 64 µg/mL | –
C=C1CCCC[C@]23Nc4cc(C)cc(C)c4[C@]12CCN3C(=O)OC | 4 µg/mL | 28 µg/mL (≈ 85.8 µM) | 8 µg/mL | > 64 µg/mL | –
C=C1CCCC[C@@]23N(C(=O)OCC)CC[C@@]12c1c(C)cc(C)cc1N3C | 2 µg/mL | 61 µg/mL (≈ 172 µM) | 2 µg/mL | > 64 µg/mL | MRC (Staphylococcus aureus [17]): 2 µg/mL; MRC (Staphylococcus aureus [18]): 2 µg/mL; MIC (Staphylococcus aureus [19]): > 64 µg/mL; MRC (Staphylococcus aureus [20]): 2 µg/mL; fractional inhibitory concentration index (FICI) (Staphylococcus aureus [21]): 0.127; MIC (Staphylococcus aureus [22]): > 64 µg/mL; MIC (Staphylococcus aureus [23]): > 64 µg/mL; fractional inhibitory concentration index (FICI) (Staphylococcus aureus [24]): 0.078
C=C1CCCC[C@@]23N(C(=O)NCc4ccccc4)CC[C@@]12c1c(C)cc(C)cc1N3C | >64 µg/mL | > 64 µg/mL | >64 µg/mL | > 64 µg/mL | –
C=C1CCCC[C@@]23N(C(=O)OC)CC[C@@]12c1cc(Cl)ccc1N3C | 8 µg/mL | 53 µg/mL (≈ 153 µM) | 4 µg/mL | > 64 µg/mL | –
C=C1CCCC[C@@]23NCC[C@@]12c1c(C)cc(C)cc1N3C | 32 µg/mL | 26 µg/mL (≈ 92.1 µM) | 64 µg/mL | > 64 µg/mL | –
C=C1CCCC[C@@]23N(C)CC[C@@]12c1c(C)cc(C)cc1N3C | 8 µg/mL | 20 µg/mL (≈ 67.5 µM) | 16 µg/mL | > 64 µg/mL | –
C=C1CCCC[C@@]23N(C(=O)CCC(=O)O)CC[C@@]12c1c(C)cc(C)cc1N3C | >64 µg/mL | > 64 µg/mL | >64 µg/mL | > 64 µg/mL | –
C=C1CCCC[C@@]23N(C(=O)OC)CC[C@@]12c1ccccc1N3C | >64 µg/mL | 30 µg/mL (≈ 96 µM) | >64 µg/mL | > 64 µg/mL | –
C=C1CCCC[C@@]23N(C(C)=O)CC[C@@]12c1c(C)cc(C)cc1N3C | 32 µg/mL | 15 µg/mL (≈ 46.2 µM) | 32 µg/mL | > 64 µg/mL | –
C=C1CCCC[C@@]23N(C(=O)OCC)CC[C@@]12c1cc(F)ccc1N3C | >64 µg/mL | > 64 µg/mL | >64 µg/mL | > 64 µg/mL | –
C=C1CCCC[C@@]23N(C(=O)OC)CC[C@@]12c1c(C)cc(C)cc1N3CC | 2 µg/mL | 30 µg/mL (≈ 84.6 µM) | 4 µg/mL | > 64 µg/mL | –
C=C1CCCC[C@@]23N(C(=O)OCc4ccccc4)CC[C@@]12c1c(C)cc(C)cc1N3C | >64 µg/mL | > 64 µg/mL | 64 µg/mL | > 64 µg/mL | –
C=C1CCC[C@@]23N(C(=O)OCC)CC[C@@]12c1cc(Cl)ccc1N3C | 16 µg/mL | 41 µg/mL (≈ 118 µM) | 8 µg/mL | > 64 µg/mL | –
C=C1CCC[C@@]23N(C(=O)OC)CC[C@@]12c1c(C)cc(C)cc1N3C | 16 µg/mL | 40 µg/mL (≈ 123 µM) | 8 µg/mL | > 64 µg/mL | –
C=C1CCCC[C@@]23N(CC)CC[C@@]12c1c(C)cc(C)cc1N3C | 8 µg/mL | 18 µg/mL (≈ 58 µM) | 32 µg/mL | > 64 µg/mL | –
C=C1CCCC[C@@]23N(C(=O)OC)CC[C@@]12c1cc(C)ccc1N3C | 8 µg/mL | 27 µg/mL (≈ 82.7 µM) | 4 µg/mL | > 64 µg/mL | –
C=C1CCCC[C@@]23N(C(=O)NCC)CC[C@@]12c1c(C)cc(C)cc1N3C | >64 µg/mL | 51 µg/mL (≈ 144 µM) | >64 µg/mL | > 64 µg/mL | –
C=C1CCC[C@@]23N(C(=O)OC)CC[C@@]12c1cc(Cl)ccc1N3C | 16 µg/mL | 41 µg/mL (≈ 123 µM) | 8 µg/mL | > 64 µg/mL | –
C=C1CCCC[C@@]23N(C(=O)OCC)CC[C@@]12c1cc(F)c(OC)cc1N3C | >64 µg/mL | > 64 µg/mL | >64 µg/mL | > 64 µg/mL | –
C=C1CCC[C@@]23N(C(=O)OC)CC[C@@]12c1cc(C)ccc1N3C | 16 µg/mL | 15 µg/mL (≈ 48 µM) | 16 µg/mL | > 64 µg/mL | –
C=C1CCCC[C@@]23N(C(N)=O)CC[C@@]12c1c(C)cc(C)cc1N3C | 64 µg/mL | 19 µg/mL (≈ 58.4 µM) | 64 µg/mL | > 64 µg/mL | –
C=C1CCCC[C@]23N(C)c4cc(C)cc(C)c4[C@]12CCN3S(=O)(=O)c1ccc(Cl)cc1 | >64 µg/mL | > 64 µg/mL | >64 µg/mL | > 64 µg/mL | –
C=C1CCC[C@@]23N(C(=O)OCC)CC[C@@]12c1cc(C)ccc1N3C | 64 µg/mL | 43 µg/mL (≈ 132 µM) | 32 µg/mL | > 64 µg/mL | –
